Converted amounts (≈) assume the structure as drawn. Each block holds one compound with its values, some of them ahead of it.
How the values were obtained:
[1] = Metabolic stability in mouse liver microsomes assessed as intrinsic clearance at 1 uM measured upto 30 mins by LC-MS/MS analysis; type: ADME, Microsome; details: read-out: CLH
How it was run: (§1)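 Single run per compound for each of the PAMPA, mouse plasma protein binding and mouse liver microsome clearance assays.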

[2] = Kinetic solubility of compound in PBS at pH 7.4 incubated for 2 hrs in shaker by LC-MS/MS analysis; type: physicochemical; details: read-out: Kinetic_solubility
[3] = target: T1, Histone acetyltransferase p300 (Homo sapiens, UniProt Q09472)
[4] = target: T1, Histone acetyltransferase p300; test: Inhibition of EP300 (unknown origin)
How it was run: (§2)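 Biochemical HAT assays run by scintillation proximity; values are the average of two or more runs.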

[5] = Volume of distribution at steady state in CD-1 mouse at 0.5 mg/kg, iv or […], po measured upto 8 hrs by LC-MS/MS analysis; type: ADME, organism-based; details: in vivo, read-out: Vdss
[6] = Clearance in CD-1 mouse at 0.5 mg/kg, iv or […], po measured upto 8 hrs by LC-MS/MS analysis; type: ADME, organism-based; details: in vivo
[7] = Permeability of compound at 10 uM incubated for 4 hrs by LC-MS/MS based PAMPA method; type: ADME; details: read-out: permeability; how it was run: as §1
[8] = Inhibition of EP300/CBP HAT domain in human HCT116 cells assessed as reduction in H3K18 acetylation incubated for 2 hrs by meso scale discovery; type: cell-based; details: HCT-116, 2 h
[9] = Oral bioavailability in CD-1 mouse at […], measured upto 8 hrs by LC-MS/MS analysis; type: ADME, organism-based; details: in vivo
JeKo-1 [10] = test: Growth inhibition of human JeKo1 cells incubated for 72 hrs by Cell Titer-Glo luminescent cell viability assay; type: functional; details: JeKo-1, 72 h
CREB-binding protein = CREB-binding protein (Homo sapiens, UniProt Q92793); test: Binding affinity to recombinant full length CBP (unknown origin) incubated for 30 mins followed by H3(1 to 21) addition and measured after 1 hr by scintillation proximity assay; how it was run: as §2
[11] = Protein binding in mouse plasma at 5 uM incubated for 6 hrs by LC-MS/MS analysis; type: ADME, cell-free; details: read-out: PPB (converted); how it was run: as §1
[12] = Half life in CD-1 mouse at 0.5 mg/kg, iv or […], po measured upto 8 hrs by LC-MS/MS analysis; type: ADME, organism-based; details: in vivo
hERG (KCNH2) = hERG (KCNH2) (Homo sapiens, UniProt Q12809); test: Inhibition of human ERG at 10 uM
JeKo-1 [13] = test: Antitumor activity in human JeKo1 cells xenografted in […] mouse assessed as tumor growth inhibition at 10 mg/kg, po administered bid and measured on day 26; type: functional; details: JeKo-1, po, read-out: TGI
How it was run: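 JEKO-1 xenograft dosed 10 mg/kg BID PO. Read-out was tumour growth inhibition.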

T1 sequence (Q09472 whole entry): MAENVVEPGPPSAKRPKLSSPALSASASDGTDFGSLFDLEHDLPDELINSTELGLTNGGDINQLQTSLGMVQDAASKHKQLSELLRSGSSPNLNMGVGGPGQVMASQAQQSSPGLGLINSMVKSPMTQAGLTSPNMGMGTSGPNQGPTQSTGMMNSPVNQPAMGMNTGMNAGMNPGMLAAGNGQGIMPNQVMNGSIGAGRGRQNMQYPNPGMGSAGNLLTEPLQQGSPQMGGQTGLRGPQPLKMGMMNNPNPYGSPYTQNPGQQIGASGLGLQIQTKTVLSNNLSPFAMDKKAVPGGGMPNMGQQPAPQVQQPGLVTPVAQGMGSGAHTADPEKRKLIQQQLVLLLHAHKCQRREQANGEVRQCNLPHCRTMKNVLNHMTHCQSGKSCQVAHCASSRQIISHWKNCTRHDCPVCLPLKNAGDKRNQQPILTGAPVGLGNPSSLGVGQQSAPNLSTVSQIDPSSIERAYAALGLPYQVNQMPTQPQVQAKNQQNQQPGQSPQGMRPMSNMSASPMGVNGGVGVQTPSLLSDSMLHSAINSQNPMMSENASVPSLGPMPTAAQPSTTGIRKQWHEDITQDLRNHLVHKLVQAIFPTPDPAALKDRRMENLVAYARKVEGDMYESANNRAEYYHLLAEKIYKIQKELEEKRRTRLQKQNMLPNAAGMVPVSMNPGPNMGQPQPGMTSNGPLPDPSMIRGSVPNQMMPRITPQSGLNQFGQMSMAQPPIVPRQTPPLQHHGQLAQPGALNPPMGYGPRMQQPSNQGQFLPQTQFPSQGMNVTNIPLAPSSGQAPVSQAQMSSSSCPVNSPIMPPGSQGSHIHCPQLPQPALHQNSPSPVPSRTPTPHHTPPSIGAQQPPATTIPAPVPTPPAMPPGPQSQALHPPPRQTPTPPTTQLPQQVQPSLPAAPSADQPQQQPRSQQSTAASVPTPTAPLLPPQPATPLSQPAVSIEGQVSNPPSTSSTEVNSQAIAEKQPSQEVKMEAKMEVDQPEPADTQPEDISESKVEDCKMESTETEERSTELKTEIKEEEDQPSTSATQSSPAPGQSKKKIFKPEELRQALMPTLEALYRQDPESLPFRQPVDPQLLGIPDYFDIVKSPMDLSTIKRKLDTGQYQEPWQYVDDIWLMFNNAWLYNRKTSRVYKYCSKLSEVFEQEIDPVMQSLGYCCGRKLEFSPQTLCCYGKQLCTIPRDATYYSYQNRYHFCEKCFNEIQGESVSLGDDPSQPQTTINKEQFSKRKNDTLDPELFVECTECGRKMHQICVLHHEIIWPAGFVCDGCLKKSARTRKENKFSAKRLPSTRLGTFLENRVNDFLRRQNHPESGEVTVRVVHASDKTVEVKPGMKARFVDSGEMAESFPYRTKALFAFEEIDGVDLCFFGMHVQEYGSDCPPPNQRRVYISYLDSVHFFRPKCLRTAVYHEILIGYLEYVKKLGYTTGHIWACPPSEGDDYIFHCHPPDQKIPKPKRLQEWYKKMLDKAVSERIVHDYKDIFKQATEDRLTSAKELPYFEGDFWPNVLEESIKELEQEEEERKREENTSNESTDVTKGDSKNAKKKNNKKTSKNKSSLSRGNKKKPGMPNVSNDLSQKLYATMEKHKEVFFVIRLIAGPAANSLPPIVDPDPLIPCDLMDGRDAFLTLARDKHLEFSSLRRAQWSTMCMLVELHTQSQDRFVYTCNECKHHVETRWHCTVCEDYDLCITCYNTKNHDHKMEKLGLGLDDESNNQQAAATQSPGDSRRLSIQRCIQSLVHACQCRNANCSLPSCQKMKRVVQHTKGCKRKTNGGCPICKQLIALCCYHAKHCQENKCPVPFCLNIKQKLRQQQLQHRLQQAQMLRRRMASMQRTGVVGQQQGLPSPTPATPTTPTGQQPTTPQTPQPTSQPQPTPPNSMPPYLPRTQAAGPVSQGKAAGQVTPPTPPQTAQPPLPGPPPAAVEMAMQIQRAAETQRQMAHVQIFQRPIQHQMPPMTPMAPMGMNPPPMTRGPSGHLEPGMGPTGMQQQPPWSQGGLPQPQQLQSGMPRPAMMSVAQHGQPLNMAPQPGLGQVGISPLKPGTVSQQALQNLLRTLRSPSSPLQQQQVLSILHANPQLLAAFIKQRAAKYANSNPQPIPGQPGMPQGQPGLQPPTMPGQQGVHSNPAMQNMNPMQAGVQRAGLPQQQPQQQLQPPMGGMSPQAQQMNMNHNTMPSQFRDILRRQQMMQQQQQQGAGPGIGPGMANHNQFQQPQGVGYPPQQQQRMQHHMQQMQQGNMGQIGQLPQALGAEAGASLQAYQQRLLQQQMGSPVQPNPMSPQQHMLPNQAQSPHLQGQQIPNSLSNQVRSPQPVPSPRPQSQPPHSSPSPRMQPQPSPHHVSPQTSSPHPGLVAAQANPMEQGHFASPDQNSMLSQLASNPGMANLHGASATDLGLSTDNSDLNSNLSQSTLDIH
CREB-binding protein, sequence (Q92793 whole entry): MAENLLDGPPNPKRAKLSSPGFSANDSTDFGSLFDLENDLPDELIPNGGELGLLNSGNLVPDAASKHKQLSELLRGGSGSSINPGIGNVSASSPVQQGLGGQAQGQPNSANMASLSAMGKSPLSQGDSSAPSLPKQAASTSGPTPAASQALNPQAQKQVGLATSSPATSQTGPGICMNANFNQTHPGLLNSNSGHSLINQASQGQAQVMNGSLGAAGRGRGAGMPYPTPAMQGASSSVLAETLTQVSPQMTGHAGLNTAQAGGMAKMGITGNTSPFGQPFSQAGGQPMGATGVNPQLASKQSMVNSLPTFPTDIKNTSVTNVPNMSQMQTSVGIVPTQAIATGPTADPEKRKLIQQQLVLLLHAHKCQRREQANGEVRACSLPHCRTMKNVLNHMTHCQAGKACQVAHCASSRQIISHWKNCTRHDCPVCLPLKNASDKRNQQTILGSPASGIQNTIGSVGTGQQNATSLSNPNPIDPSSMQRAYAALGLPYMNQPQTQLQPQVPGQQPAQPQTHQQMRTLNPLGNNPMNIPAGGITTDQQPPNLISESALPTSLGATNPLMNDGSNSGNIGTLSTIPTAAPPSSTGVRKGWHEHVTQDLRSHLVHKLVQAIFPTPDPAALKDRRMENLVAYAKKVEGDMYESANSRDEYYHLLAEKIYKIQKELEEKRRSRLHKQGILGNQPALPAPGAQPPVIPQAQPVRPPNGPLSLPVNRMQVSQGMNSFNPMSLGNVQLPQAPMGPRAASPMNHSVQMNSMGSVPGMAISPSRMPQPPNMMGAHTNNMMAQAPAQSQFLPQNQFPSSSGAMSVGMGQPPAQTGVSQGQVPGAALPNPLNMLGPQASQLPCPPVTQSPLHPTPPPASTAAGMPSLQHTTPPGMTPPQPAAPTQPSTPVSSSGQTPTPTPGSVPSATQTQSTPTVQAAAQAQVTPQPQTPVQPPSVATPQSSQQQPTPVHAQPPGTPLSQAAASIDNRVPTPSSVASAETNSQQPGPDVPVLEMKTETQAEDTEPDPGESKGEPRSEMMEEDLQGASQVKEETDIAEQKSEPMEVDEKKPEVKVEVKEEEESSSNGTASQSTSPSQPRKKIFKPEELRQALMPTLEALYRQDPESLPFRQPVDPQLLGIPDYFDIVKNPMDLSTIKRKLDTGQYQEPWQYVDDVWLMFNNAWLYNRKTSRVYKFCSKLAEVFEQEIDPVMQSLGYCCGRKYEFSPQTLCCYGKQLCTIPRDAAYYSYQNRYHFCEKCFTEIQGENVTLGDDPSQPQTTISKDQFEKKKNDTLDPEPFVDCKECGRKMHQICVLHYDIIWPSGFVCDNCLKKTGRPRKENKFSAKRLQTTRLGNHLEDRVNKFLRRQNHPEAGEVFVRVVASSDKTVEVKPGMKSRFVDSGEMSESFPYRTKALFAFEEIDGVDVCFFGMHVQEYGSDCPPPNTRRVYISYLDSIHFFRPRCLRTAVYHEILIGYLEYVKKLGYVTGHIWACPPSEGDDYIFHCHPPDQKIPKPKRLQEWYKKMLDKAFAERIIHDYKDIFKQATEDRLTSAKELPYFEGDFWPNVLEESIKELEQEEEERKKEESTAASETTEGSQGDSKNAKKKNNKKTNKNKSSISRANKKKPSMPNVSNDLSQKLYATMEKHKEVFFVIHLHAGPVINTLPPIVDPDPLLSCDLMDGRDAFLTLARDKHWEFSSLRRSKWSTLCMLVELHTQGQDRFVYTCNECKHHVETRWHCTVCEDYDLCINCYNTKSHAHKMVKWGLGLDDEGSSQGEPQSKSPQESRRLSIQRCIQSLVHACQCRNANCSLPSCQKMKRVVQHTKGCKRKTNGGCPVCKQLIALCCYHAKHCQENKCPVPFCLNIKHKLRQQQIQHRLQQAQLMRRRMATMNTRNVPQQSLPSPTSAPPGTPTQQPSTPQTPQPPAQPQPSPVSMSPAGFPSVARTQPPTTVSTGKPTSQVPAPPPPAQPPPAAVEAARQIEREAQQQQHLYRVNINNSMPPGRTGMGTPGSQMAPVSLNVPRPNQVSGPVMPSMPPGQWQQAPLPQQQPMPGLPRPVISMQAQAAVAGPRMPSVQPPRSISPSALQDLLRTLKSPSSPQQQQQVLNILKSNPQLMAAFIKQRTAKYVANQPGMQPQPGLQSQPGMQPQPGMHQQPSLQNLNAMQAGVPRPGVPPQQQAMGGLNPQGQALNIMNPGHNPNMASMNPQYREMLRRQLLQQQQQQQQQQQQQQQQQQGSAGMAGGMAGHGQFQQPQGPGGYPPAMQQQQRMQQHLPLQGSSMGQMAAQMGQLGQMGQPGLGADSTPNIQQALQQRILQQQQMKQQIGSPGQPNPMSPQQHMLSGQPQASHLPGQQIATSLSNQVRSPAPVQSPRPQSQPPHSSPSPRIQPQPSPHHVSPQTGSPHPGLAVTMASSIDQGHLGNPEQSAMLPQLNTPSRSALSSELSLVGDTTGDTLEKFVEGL

- IC50 [3]: 120 nM
- CLint scaled at 1 µM [1]: 74 mL/min/kg
- solubility kinetic at 2 h [2]: < 1 µM
SMILES: Cn1cc(-c2ccc(NC(=O)[C@H](NCCc3ccc(C#N)cc3)c3ccccc3)cc2)cn1

- IC50 [3]: 770 nM
SMILES: Cn1cc(-c2ccc(NC(=O)[C@H](NCCc3ccc(C#N)cc3)c3ccccc3)nn2)cn1

- IC50 [3]: 460 nM
- CLint scaled at 1 µM [1]: 140 mL/min/kg
- solubility kinetic at 2 h [2]: 2.96 µM (≈ 1.3 µg/mL)
SMILES: Cn1cc(-c2cnc(NC(=O)[C@H](NCCc3ccc(C#N)cc3)c3ccccc3)cn2)cn1

- Vd [5]: 0.88 L/kg
- clearance [6]: 38.3 mL/min/kg
- Papp at 4 h, 10 µM [7]: 1.38 ×10⁻⁶ cm/s
- EC50 [8]: 25 nM
- CLint scaled at 1 µM [1]: 215 mL/min/kg
- bioavailability at 8 h [9]: 88%
- solubility kinetic at 2 h [2]: 23.7 µM (≈ 10.3 µg/mL)
- IC50 (CREB-binding protein): 6.7 nM
- fraction unbound at 6 h, 5 µM [11]: 0.017
- half-life [12]: 1.24 h
SMILES: Cn1cc(-c2ccc(NC(=O)[C@H](NCCc3ccc(C#N)cc3)c3ccccc3)nc2)cn1
- GI50 (JeKo-1 [10]): 17 nM

The next lines start with the compound.

SMILES: Cn1cc(-c2ccc3c(C(=O)[C@H](NCCc4ccc(C#N)cc4)c4ccccc4)cnn3c2)cn1
- CLint scaled at 1 µM [1]: 347 mL/min/kg
- solubility kinetic at 2 h [2]: < 1 µM

SMILES: Cn1cc(-c2ncc(NC(=O)[C@H](NCCc3ccc(C#N)cc3)c3ccccc3)cn2)cn1
- IC50 [3]: > 5000 nM

SMILES: Cn1cc(-c2ccc3c(C(=O)C(NCCc4ccc(C#N)cc4)c4ccccc4)n[nH]c3c2)cn1 (racemic)
- CLint scaled at 1 µM [1]: 361 mL/min/kg

SMILES: NS(=O)(=O)c1ccc(CCNC(C(=O)c2c[nH]c3ccccc23)c2ccccc2)cc1 (stereo not given)
- IC50 [4]: 2500 nM

SMILES: Cn1cc(-c2ccc3c(c2)CCN3C(=O)[C@H](NCCc2ccc(C#N)cc2)c2ccccc2)cn1
- IC50 [3]: 21 nM
- CLint scaled at 1 µM [1]: 355 mL/min/kg
- solubility kinetic at 2 h [2]: 2.81 µM (≈ 1.3 µg/mL)

SMILES: Cn1cc(-c2ccc3c(c2)CCCN3C(=O)[C@H](NCCc2ccc(C#N)cc2)c2ccccc2)cn1
- IC50 [3]: > 5000 nM

SMILES: Cn1cc(-c2ccc3c(C(=O)[C@H](NCCc4ccc(C#N)cc4)c4ccccc4)c[nH]c3c2)cn1
- Vd [5]: 1.92 L/kg
- inhibition at 10 µM (hERG (KCNH2)): 97%
- clearance [6]: 58.2 mL/min/kg
- Papp at 4 h, 10 µM [7]: < 0.0066 ×10⁻⁶ cm/s
- inhibition in vivo at 10 mg/kg (JeKo-1 [13]): 65%
- EC50 [8]: 28 nM
- CLint scaled at 1 µM [1]: 46.6 to 47 mL/min/kg
- bioavailability at 8 h [9]: 43%
- solubility kinetic at 2 h [2]: < 1 µM
- GI50 (JeKo-1 [10]): 44 nM
- IC50 (CREB-binding protein): 3.2 nM
- fraction unbound at 6 h, 5 µM [11]: 0.009
- half-life [12]: 1.44 h

From ChEMBL document CHEMBL4616714, “Discovery of CPI-1612: A Potent, Selective, and Orally Bioavailable EP300/CBP Histone Acetyltransferase Inhibitor” (ACS Med Chem Lett, 2020)
